Experimental data of several laboratories.
Compare with care: the assays were run in different laboratories.
Target: Phosphatidylinositol 4-phosphate 3-kinase C2 domain-containing subunit beta (PIK3C2B, Homo sapiens, UniProt O00750)

Cc1cnn2ncc(-c3ccnc(N(C)C)n3)c2c1  remaining binding (binding; 1 µM): 100%
O=S(=O)(NC1CCC(c2cc(F)ccc2F)(S(=O)(=O)c2ccc(Cl)cc2)CC1)C(F)(F)F (stereo not drawn)  remaining binding (cell-free assay, competition with immobilised ligand; 1 µM): 100%
Cc1cnc(Nc2ccc(C(=O)N3CCC(N4CCCC4)CC3)cc2)nc1-c1cc2ccccc2s1  remaining binding (binding, competition with immobilised ligand; 1 µM): 99%
Nc1ncc2c(n1)-c1c([nH]c3ccc(C#CC4CC4)cc13)CCCC2  remaining binding (binding, competition with immobilised ligand; 1 µM): 89%
CC(C)(C)c1ccc(-c2nc(CBr)nn2-c2cccc(O)c2)cc1  remaining binding (cell-free assay, competition with immobilised ligand; 10 µM): 60%
FC(F)(F)Oc1cccc(-c2cnc3ccc(-c4ccncc4)nn23)c1  remaining binding (cell-free assay, competition with immobilised ligand; 5 µM): 54%
CC1=C(C#N)C(c2ccc3c(c2)c(NC(=O)c2ccccc2C)nn3C)C(C#N)=C(C)N1  remaining binding (cell-free assay, competition with immobilised ligand; 1 µM): 76%
CN(C)c1ncc(F)c(-c2cnn3ncccc23)n1  remaining binding (binding; 1 µM): 76%
COc1cnc(Nc2cccc(S(N)(=O)=O)c2)nc1N1CCN(c2ccccc2)C(=O)C1  remaining binding (binding, competition with immobilised ligand; 1 µM): 97%
O=C(Nc1cnc(Oc2ccc(F)cc2)nc1)N1CCc2ncccc2[C@@H]1c1ccc(F)cc1  remaining binding (cell-free assay, competition with immobilised ligand; 1 µM): 95%
C[C@H]1CCN(c2nccc(-c3cnn4ncccc34)n2)C1  remaining binding (binding; 1 µM): 91%
O=C(NCCCN1CCOCC1)c1ccc(Nc2ncc(Cl)c(-c3ccc(Cl)s3)n2)cc1  remaining binding (binding, competition with immobilised ligand; 1 µM): 100%
CC1CCCN1c1nccc(-c2cnn3ncccc23)n1 (stereo not drawn)  remaining binding (binding; 1 µM): 100%
O=C(NCCCN1CCOCC1)c1ccc(Nc2nccc(-c3cc4ccccc4s3)n2)cc1  remaining binding (binding, competition with immobilised ligand; 1 µM): 92%
N[C@H]1CCN(c2nccc(-c3cnn4ncccc34)n2)C1  remaining binding (binding; 1 µM): 100%
O=C(Nc1c[nH]nc1C(=O)NC1CCNCC1)c1cc(F)cc(F)c1  remaining binding (binding, competition with immobilised ligand; 1 µM): 100%
COc1ccc2c(O[C@@H]3C[C@H]4C(=O)N[C@]5(C(=O)O)CC5/C=C\CCCCC[C@H](NC(=O)OC5CCCC5)C(=O)N4C3)cc(-c3csc(NC(=O)C(C)C)n3)nc2c1C (stereo partly drawn)  remaining binding (cell-free assay, competition with immobilised ligand; 1 µM): 82%
CNC(=O)[C@@H]1CC[C@@H](n2c(-c3ccc4cnccc4c3)nc3ccc(C(=O)NCc4cccc(C(N)=O)c4)cc32)C1  remaining binding (binding, competition with immobilised ligand; 1 µM): 100%
O=C(Nc1cccnn1)N1CCC(=Cc2cccc(Oc3ccc(C(F)(F)F)cn3)c2)CC1  remaining binding (cell-free assay, competition with immobilised ligand; 1 µM): 91%
CCN1CCN(Cc2ccc(C(=O)Nc3ccc(C)c(Oc4ccc5c(c4)CC(=O)N5)c3)cc2C(F)(F)F)CC1  remaining binding (binding, competition with immobilised ligand; 1 µM): 66%
COCCOc1nc(-c2ccc(Cl)nc2)nc2c1CN(C(=O)c1ncn3ccccc13)CC2  remaining binding (cell-free assay, competition with immobilised ligand; 0.1 µM): 100%
CN(CCCC(F)(F)F)c1nccc(-c2cnn3ncccc23)n1  remaining binding (binding; 1 µM): 100%
CN(c1ccnc(CNc2nc(Nc3ccc4c(c3)CC(=O)N4)ncc2C(F)(F)F)n1)S(C)(=O)=O  remaining binding (cell-free assay, competition with immobilised ligand; 1 µM): 79%
Cc1nc(NC(=O)N2CCC[C@H]2C(N)=O)sc1-c1ccnc(C(C)(C)C(F)(F)F)c1  remaining binding (binding, competition with immobilised ligand; 10 µM): 4%
